Test [1] has as its target T1, Vitamin D3 receptor (Sus scrofa) (UniProt A3RGC1).
T1 sequence (whole entry): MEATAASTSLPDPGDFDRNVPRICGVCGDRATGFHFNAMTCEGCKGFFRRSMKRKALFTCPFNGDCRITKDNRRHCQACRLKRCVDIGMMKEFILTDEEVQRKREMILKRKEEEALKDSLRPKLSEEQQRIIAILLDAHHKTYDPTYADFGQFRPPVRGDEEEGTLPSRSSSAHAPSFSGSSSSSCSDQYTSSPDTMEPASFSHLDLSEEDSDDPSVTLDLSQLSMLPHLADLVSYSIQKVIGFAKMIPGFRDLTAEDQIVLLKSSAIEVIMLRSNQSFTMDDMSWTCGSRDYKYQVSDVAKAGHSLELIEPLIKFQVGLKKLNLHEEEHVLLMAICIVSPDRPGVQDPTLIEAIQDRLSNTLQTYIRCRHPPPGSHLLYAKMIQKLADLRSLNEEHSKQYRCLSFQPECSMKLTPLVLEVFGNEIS
The test can be described thus: Binding affinity for porcine intestinal Vitamin D3 receptor (VDR) relative to 1,25(OH)2D3 (100). An outline of the steps:
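Competition with [3H]1,25(OH)2D3 for receptor in high-speed supernatant of normal pig intestinal mucosa homogenate. Incubated 20 h at 4 °C, then dextran-coated charcoal phase separation. Relative affinity from the concentration displacing 50% of tracer, referenced to 1,25(OH)2D3 at 100%.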

In test [2] the test system is Mus musculus. The test can be described thus: Hypercalcemic effect by daily sc injection of compound was measured as serum calcium concentration in vitamin D-replete normal NMRI mice relative to 1,25(OH)2D3 (100). The format is functional. The essentials: (§1)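 Vitamin D-replete normal NMRI mice given compound or solvent by daily subcutaneous injection for 7 consecutive days. Serum calcium concentration used as the read-out.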

The test system of a further test is HL-60. Description: In vitro induction of cell differentiation in HL-60 cells relative to 1,25(OH)2D3 (100). The format is functional, Homo sapiens. An outline of the steps:
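HL-60 cells seeded at 4×10^4 cells/mL in RPMI 1640 with 20% FCS and gentamycin, 37 °C, 5% CO2. Compounds added in ethanol (final <0.2%) one day later, then cultured 4 days. Differentiation read as NBT reduction: 1×10^6 cells/mL mixed with PMA (200 ng/mL) and NBT ([…]), 30 min at 37 °C. Formazan-positive cells counted by hemacytometer.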

Test [3] addresses T2, Vitamin D-binding protein (Homo sapiens) (UniProt P02774).
T2 sequence (whole entry): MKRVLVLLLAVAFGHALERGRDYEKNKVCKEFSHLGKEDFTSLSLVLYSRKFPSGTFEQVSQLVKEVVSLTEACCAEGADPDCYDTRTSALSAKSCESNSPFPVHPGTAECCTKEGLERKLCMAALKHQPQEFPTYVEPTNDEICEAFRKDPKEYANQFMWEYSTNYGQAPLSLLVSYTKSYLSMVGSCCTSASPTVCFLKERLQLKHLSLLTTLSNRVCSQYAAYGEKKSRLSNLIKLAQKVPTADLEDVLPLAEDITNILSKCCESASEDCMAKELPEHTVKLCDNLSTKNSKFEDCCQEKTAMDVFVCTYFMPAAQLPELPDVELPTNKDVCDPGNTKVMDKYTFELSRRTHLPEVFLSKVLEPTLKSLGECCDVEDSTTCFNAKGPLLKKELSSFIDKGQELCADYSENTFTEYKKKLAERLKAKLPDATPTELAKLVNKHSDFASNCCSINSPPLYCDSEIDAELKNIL
The test can be described thus: Binding affinity for human vitamin D binding protein (hDBP) relative to 1,25(OH)2D3 (100). An outline of the steps: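 Competition with [3H]1,25(OH)2D3 for human serum DBP (0.18 μM), purified by affinity chromatography. Ligands added in 5 μL ethanol. Incubated 3 h at 4 °C in 0.01 M Tris-HCl with 0.154 M NaCl, pH 7.4. Bound and free separated with cold dextran-coated charcoal. Activity expressed relative to 1,25(OH)2D3 set at 100.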

The subject of test [4] is Keratinocyte cell line. The test can be described thus: Inhibition of human skin keratinocyte proliferation relative to 1,25(OH)2D3 (100). The format is functional. An outline of the steps: (§2)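 Human foreskin keratinocytes isolated by overnight Dispase digestion and grown in serum-free keratinocyte medium with pituitary extract and EGF. Seeded at 5×10^3 cells/well in medium without insulin. After 1 day, serial dilutions added in ethanol (<0.2% final) for 72 h. Then [3H]thymidine 1 μCi/well for 2 h and incorporation counted.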

The subject of test [5] is MCF7. Description: Antiproliferative activity on MCF-7 cells relative to 1,25(OH)2D3 (100). The format is functional, Homo sapiens. An outline of the steps: (§3)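 MCF-7 cells grown in DMEM/F12 with 10% heat-inactivated FCS, glutamine, penicillin and streptomycin, 37 °C, 5% CO2. Seeded at 5×10^3 cells/well. Compounds added after 24 h and incubated 72 h. Then 1 μCi [3H]thymidine per well for 4 h, cells harvested and radioactivity counted. Triplicate cultures. Activity expressed relative to 1,25(OH)2D3 set at 100.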

A further test concerns Gallus gallus. The test can be described thus: In Vivo evaluation for the calcemic activity in vitamin D-replete normal in ICA chick. It counts as functional.
Test [6] deals with MCF7. The test can be described thus: In vitro cell proliferative activity on MCF-7 cells. The format is functional, Homo sapiens. The essentials:
as §3

Test [7] deals with T3, Vitamin D-binding protein (Rattus norvegicus) (UniProt P04276).
T3 sequence (whole entry): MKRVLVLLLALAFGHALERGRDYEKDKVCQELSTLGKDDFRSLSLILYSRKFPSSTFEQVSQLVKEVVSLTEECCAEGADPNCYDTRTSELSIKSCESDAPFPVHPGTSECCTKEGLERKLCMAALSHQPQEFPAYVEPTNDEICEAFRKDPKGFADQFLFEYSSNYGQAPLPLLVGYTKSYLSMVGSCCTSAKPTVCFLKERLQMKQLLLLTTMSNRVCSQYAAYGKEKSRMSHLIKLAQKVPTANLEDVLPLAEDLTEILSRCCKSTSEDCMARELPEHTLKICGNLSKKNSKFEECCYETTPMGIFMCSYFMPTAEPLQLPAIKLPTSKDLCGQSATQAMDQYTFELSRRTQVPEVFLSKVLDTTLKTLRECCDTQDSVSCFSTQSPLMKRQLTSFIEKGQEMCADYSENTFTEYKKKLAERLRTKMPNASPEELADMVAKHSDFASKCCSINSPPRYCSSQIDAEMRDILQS
Description: Binding affinity for rat Vitamin D binding protein.

Test [8] deals with Mus musculus. Description: In Vivo evaluation for the calcemic activity in vitamin D-replete normal in NMRI mice. It counts as functional. An outline of the steps: as §1
Test [9] has as its system Keratinocyte cell line. The test can be described thus: In vitro proliferative activity on keratinocyte cells. It counts as functional, Homo sapiens. An outline of the steps:
as §2

Test [10] deals with T3, Vitamin D-binding protein (Rattus norvegicus). Description: Binding affinity for rat vitamin D binding protein (DBP) relative to 1,25(OH)2D3 (100).

The text below walks through data of ChEMBL document CHEMBL1132106, “Synthesis, biological activity, and conformational analysis of four seco-D-15,19-bisnor-1alpha,25-dihydroxyvitamin D analogues, diastereomeric at C17 and C20” (1999).

With `C[C@H](CCCC(C)(C)O)[C@H]1CC[C@H]2/C(=C/C=C3C[C@@H](O)C[C@H](O)C3)CCC[C@]12C`, the Relative binding affinity in [1] stood at 30; in test [3], 48. The “Hypercalcemic activity relative to 1,25(OH)2D3 (=100)” value in the test with Mus musculus [2] is on record as 0.3. Besides, the Relative activity in the test with HL-60 was 90.

On to `C[C@H]([C@@H](C)CCCC(C)(C)O)[C@@]1(C)CCC/C(=C\C=C2C[C@@H](O)C[C@H](O)C2)C1`, for which the Relative binding affinity was determined as 10 in test [1] and 0 in test [3]. Further, the “Hypercalcemic activity relative to 1,25(OH)2D3 (=100)” value with Mus musculus [2] is recorded as 0.25. For the same compound, the Relative activity stood at 10 with HL-60, 80 in the test on Keratinocyte cell line [4] and 40 with MCF7 [5].

Turning to `C[C@@H](CCCC(C)(C)O)[C@H](C)[C@@]1(C)CCC/C(=C\C=C2C[C@@H](O)C[C@H](O)C2)C1`, the Relative binding affinity came to 9 in test [1] and 0 in test [3]. Further, in the test on Mus musculus [2], the “Hypercalcemic activity relative to 1,25(OH)2D3 (=100)” value is recorded as 25. In addition, the Relative activity in the test on HL-60 was found to be 70; in the test with Keratinocyte cell line [4], 85; in the test on MCF7 [5], 90.

`C=C1/C(=C\C=C2/CCC[C@]3(C)[C@@H]([C@H](C)CCCC(C)(C)O)CC[C@@H]23)C[C@@H](O)C[C@@H]1O` [CALCITRIOL]: in the test with Gallus gallus, the ICA is reported as 100. Also, the Activity in the test with MCF7 [6], in the test with HL-60 and with Keratinocyte cell line [9] was 100 each time. For the same compound, the Binding affinity in test [7], in test [1] and in test [3] was 100 throughout. In the test on Mus musculus [8], the “Ca2+ serum” value is listed as 100.

Regarding `C=C1/C(=C\C=C2/CCC[C@]3(C)[C@@H]([C@@H](C)[C@@H](C)CCC(C)(C)O)CC[C@@H]23)C[C@@H](O)C[C@@H]1O`, the ICA in the test with Gallus gallus is 0.1. Besides, the Relative binding affinity in test [1] was 1; in test [10], 0.25. The same compound showed a Relative activity with HL-60 of 8.

Regarding `C=C1/C(=C\C=C2/CCC[C@]3(C)[C@@H]([C@H](C)[C@H](C)CCC(C)(C)O)CC[C@@H]23)C[C@@H](O)C[C@@H]1O`, the ICA with Gallus gallus is recorded as 25. The figures for the Relative binding affinity in test [1] and in test [10] were 1.7 and 0.45, respectively. The compound also returned a Relative activity in the test on HL-60 of 1.3.

In the case of `C=C1/C(=C\C=C2/CCC[C@]3(C)[C@@H]([C@H](C)OCCC(C)(C)O)CC[C@@H]23)C[C@@H](O)C[C@@H]1O` [MAXACALCITOL], the Relative binding affinity is 18 in [1] and 0 in test [3]. The “Hypercalcemic activity relative to 1,25(OH)2D3 (=100)” value in the test on Mus musculus [2] is given as 0.3. The compound further returned a Relative activity in the test on HL-60 of 197.

With `C[C@H](CCCC(C)(C)O)[C@H](C)[C@@]1(C)CCC/C(=C\C=C2C[C@@H](O)C[C@H](O)C2)C1`, the Relative binding affinity came out at 8 in [1] and 0 in test [3]. The “Hypercalcemic activity relative to 1,25(OH)2D3 (=100)” value with Mus musculus [2] is 0.25. Also, the Relative activity was found to be 75 in the test with HL-60, 60 in the test with Keratinocyte cell line [4] and 75 in the test on MCF7 [5].

`C=C1/C(=C\C=C2/CCC[C@]3(C)[C@@H]([C@@H](C)CCCC(C)(C)O)CC[C@@H]23)C[C@@H](O)C[C@@H]1O`: the Relative binding affinity was 88 in [1] and 0.2 in test [3]. For the same compound, in the test with Mus musculus [2], the “Hypercalcemic activity relative to 1,25(OH)2D3 (=100)” value is 800. The compound further displayed a Relative activity in the test with HL-60 of 3000.

As to `C=C1/C(=C/C=C2/CCC[C@]3(C)C([C@H](C)CC#CC(C)(C)O)=CC[C@@H]23)C[C@@H](O)C[C@@H]1O`, the Relative binding affinity in [1] came out at 85; in test [3], 0. Besides, the “Hypercalcemic activity relative to 1,25(OH)2D3 (=100)” value with Mus musculus [2] is reported as 8. In the test with HL-60, this compound showed a Relative activity of 950.

In the case of `C[C@H](CCCC(C)(C)O)[C@@H](C)[C@@]1(C)CCC/C(=C\C=C2C[C@@H](O)C[C@H](O)C2)C1`, the Relative binding affinity in test [1] was 45; in [3] it was 3. Moreover, in the test on Mus musculus [2], the “Hypercalcemic activity relative to 1,25(OH)2D3 (=100)” value is reported as 13. In addition, the values for the Relative activity in the test with HL-60, in the test with Keratinocyte cell line [4] and in the test on MCF7 [5] were 1000, 5000 and 2000, respectively.

As for `C=C1/C(=C\C=C2/CCC[C@]3(C)[C@@H]([C@H](C)[C@@H](C)CCC(C)(C)O)CC[C@@H]23)C[C@@H](O)C[C@@H]1O`, the ICA in the test on Gallus gallus is recorded as 50. The Relative binding affinity in test [1] was determined as 33; in [10], 67. The compound further showed a Relative activity in the test with HL-60 of 100.

For the compound `C=C1/C(=C\C=C2/CCC[C@]3(C)[C@@H]([C@@H](C)[C@H](C)CCC(C)(C)O)CC[C@@H]23)C[C@@H](O)C[C@@H]1O`, the ICA in the test on Gallus gallus is given as 50. The Relative binding affinity in [1] is 2000; in [10], 0.25. This compound also returned a Relative activity in the test on HL-60 of 11900.
